# Experimental data taken from paper PMC3152616 (Peptides, 2011).
# Where two headings read alike, the source gives them in different places. Marks after values point to notes of the source that are not given here. Numbered stars: 1 amine (or outer) side, 2 acyl side, 3 side chain; on linkers, the order of the positions; unused ones are H or OH. Square brackets hold non-standard residues; d marks the D form. Peptide text beside a SMILES is read from it. * marks the point of attachment. dProψ(CH2NH)PheNH2 = NC(=O)[C@H](Cc1ccccc1)NC[C@H]1CCCN1*; X1 = O=C(C[C@@H](N[*:1])c1ccc(Cl)cc1)[*:2]; Hydrocinnamoyl = O=C(CCc1ccccc1)*; NHPhenethyl = c1ccc(CCN*)cc1; Nle = CCCC[C@H](N)C(=O)O; PhAc = O=C(Cc1ccccc1)*
# What was measured:
# [1] = system: EGFR tyrosine phosphorylation; assay: EGFR tyrosine phosphorylation; format: cell-based, human
# [2] = system: BB2R; conditions: cited from earlier work
# [3] = system: NCI-H1299-BRS-3 cells; assay: Clonogenic assay; format: cell-based, human; conditions: for Colony number: addition 10 nM, mean ± S.D., no addition 40 ± 6; for Effect on NCI-H1299-BRS-3 cellular proliferation: unpublished
# [4] = target: T1, BRS-3 (Homo sapiens, UniProt P32247); assay: Inhibition of specific 125I-BA1 binding to NCI-H1299-BRS-3 cells
# T1 sequence (P32247 1-399): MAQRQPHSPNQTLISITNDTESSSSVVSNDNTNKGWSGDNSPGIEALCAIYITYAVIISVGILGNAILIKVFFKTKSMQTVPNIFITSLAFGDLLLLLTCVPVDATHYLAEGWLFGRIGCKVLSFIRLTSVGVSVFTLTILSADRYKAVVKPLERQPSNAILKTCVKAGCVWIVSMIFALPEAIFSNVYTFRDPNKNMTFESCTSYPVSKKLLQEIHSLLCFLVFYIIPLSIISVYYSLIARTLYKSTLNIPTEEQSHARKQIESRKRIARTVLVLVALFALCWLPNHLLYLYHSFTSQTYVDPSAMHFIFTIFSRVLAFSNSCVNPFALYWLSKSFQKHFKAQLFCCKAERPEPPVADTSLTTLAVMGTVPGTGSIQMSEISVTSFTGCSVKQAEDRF
# [5] = target: T1, BRS-3; conditions: cited from earlier work
# [6] = system: ERK tyrosine phosphorylation; assay: ERK tyrosine phosphorylation; format: cell-based, human; conditions: concentration not given
# [7] = system: BB1R; conditions: read-out: IC50, binding to BB1R; transfected Balb 3T3 cells; cited from earlier work
# [8] = system: Balb/3T3-BRS-3 cells; assay: MTT proliferation assay; format: cell-based
# [9] = system: Balb/3T3 cells; assay: MTT proliferation assay, control cells; format: cell-based; conditions: 30 μg/ml, 16 hours, mean ± S.E.
# Summary of the method: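 Parental Balb/3T3 cells lacking BRS-3 were maintained in DMEM with 10% FBS. They were seeded at 10⁴/well in serum-free SIT medium (RPMI-1640 with selenite, insulin and transferrin) and exposed for 16 h to test compound at 10 nM or 30 μg/ml. MTT was then added for 3 h, formazan was dissolved in DMSO, and OD was read at 570 nm. Growth is given as % of control, mean ± S.E.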
# [10] = read-out: IC50, binding to BRS-3, transfected Balb 3T3 cells
# [11] = read-out: IC50, binding to BB2R, transfected Balb 3T3 cells
# [12] = concentration not given, data not shown / unpublished
compound,measurement,setting,value
CC(C)(C)n1nc(-c2ccc(Cl)cc2)c2c(N)ncnc21 [PP2],Inhibition of the increase in EGFR tyrosine phosphorylation caused by BA1,"[1]; 10 μM, 100 nM BA1",inhibited
Ac-Phe-Trp-Ala-His(γBzl)-Nip-Gly-Arg-NH2,IC50,"[2]; read-out: IC50, BB2R, ref 2, 28",> 10000 nM
same,IC50,"[2]; read-out: IC50, BB2R, ref 26, 27",2800 nM
"c1ccc2c(c1)[I+]c1ccccc1-2 [DPI, diphenylene iodonium]",Inhibition of the increase in EGFR tyrosine phosphorylation caused by BA1,"[1]; 15 μM, 100 nM BA1",inhibited
"CSCC[C@H](NC(=O)[C@H](CC(C)C)NC(=O)[C@H](Cc1c[nH]cn1)NC(=O)CNC(=O)[C@@H](NC(=O)[C@H](C)NC(=O)[C@H](Cc1c[nH]c2ccccc12)NC(=O)[C@H](Cc1c[nH]cn1)NC(=O)[C@H](CC(N)=O)NC(=O)CNC(=O)[C@H](CCCNC(=N)N)NC(=O)[C@@H]1CCCN1C(=O)[C@H](Cc1ccc(O)cc1)NC(=O)[C@H](CCSC)NC(=O)[C@H](CCCCN)NC(=O)[C@@H](NC(=O)[C@H](CC(C)C)NC(=O)[C@@H](NC(=O)[C@@H](NC(=O)CNC(=O)CNC(=O)CNC(=O)[C@H](C)NC(=O)[C@@H]1CCCN1C(=O)[C@H](CC(C)C)NC(=O)[C@@H]1CCCN1C(=O)[C@@H](N)C(C)C)[C@@H](C)O)C(C)C)[C@@H](C)O)C(C)C)C(N)=O [GRP, gastrin releasing peptide]",Colony number,[3],41 ± 5^aa
"CSCC[C@H](NC(=O)[C@H](Cc1ccccc1)NC(=O)[C@H](Cc1c[nH]cn1)NC(=O)CNC(=O)[C@@H](NC(=O)[C@H](C)NC(=O)[C@H](Cc1c[nH]c2ccccc12)NC(=O)[C@H](CC(C)C)NC(=O)[C@H](CC(N)=O)NC(=O)CN)[C@@H](C)O)C(N)=O [NMB, neuromedin B]",IC50,[4],> 2000 nM
same,Colony number,[3],46 ± 5^a
CNC(=O)[C@H](Cc1c[nH]c2ccccc12)NC(=O)[C@@H](CC(=O)NO)CC(C)C [GM6001],Inhibition of the increase in EGFR tyrosine phosphorylation caused by BA1,"[1]; 10 μM, 100 nM BA1",inhibited
"CCCC[C@H](NC(=O)[C@H](Cc1ccccc1)NC(=O)[C@H](Cc1c[nH]cn1)NC(=O)C[C@@H](NC(=O)[C@@H](NC(=O)[C@H](C)NC(=O)[C@H](Cc1c[nH]c2ccccc12)NC(=O)[C@H](CCC(N)=O)NC(=O)[C@H](N)Cc1ccc(O)cc1)C(C)C)c1ccc(Cl)cc1)C(N)=O [BA3, (DTyr^6, R-Apa^11,4-Cl,Phe^13, Nle^14)bombesin^6-14] (H-[dY]QWAV[X1]HF[Nle]-NH2; N-terminus and C-terminus assumed)",EGFR tyrosine phosphorylation (transactivation),"[1]; 100 nM, NCI-H1299-BRS-3 cells",increased
same,Selectivity for hBRS-3 over hNMBR or hGRPR,[5],over 60 fold
CC(C)[C@H](NC(=O)[C@H](C)NC(=O)[C@H](Cc1c[nH]c2ccccc12)NC(=O)[C@H](Cc1c[nH]cn1)NC(=O)CCc1ccccc1)C(=O)N[C@H](C)C(=O)N[C@@H](Cc1c[nH]cn1)C(=O)N1CCC[C@@H]1CN[C@@H](Cc1ccccc1)C(N)=O [BW2258U89] (Hydrocinnamoyl-HWAV[dA]H-{dProψ(CH2NH)PheNH2}; N-terminus and C-terminus assumed),Effect on NCI-H1299-BRS-3 cellular proliferation,[3],little effect
same,Inhibition of BA1-induced ERK tyrosine phosphorylation,[6],not inhibited
same,IC50,[5]; [10],6.82 µM
same,IC50,[7],4900 nM
same,IC50,[2]; [11],0.2 nM
C[C@H](NC(=O)Cc1ccccc1)C(=O)N[C@H](Cc1c[nH]c2ccccc12)C(=O)NCCc1ccccc1 [16a] (PhAc-Ala-[dW]-NHPhenethyl),IC50,"[5]; read-out: IC50, binding to human BRS-3",3.16 µM
COc1cc2ncnc(Nc3cccc(Cl)c3)c2cc1OC [AG1478],Inhibition of the increase in EGFR tyrosine phosphorylation caused by BA1,[1]; [12],blocked
same,Inhibition of BA1-induced ERK tyrosine phosphorylation,[6],blocked
COc1cccc(-c2cc(=O)c3ccccc3o2)c1N [PD98059],Effect on growth,"[8]; 10 μM, all cells tested, preliminary unpublished data",little effect
same,Inhibition of the increase in EGFR tyrosine phosphorylation caused by BA1,[1]; [12],no effect
same,Inhibition of BA1-induced ERK tyrosine phosphorylation,[6],reversed
O=S(=O)(O)c1cc(O)c(O)c(S(=O)(=O)O)c1 [Tiron],Inhibition of the increase in EGFR tyrosine phosphorylation caused by BA1,"[1]; 5 mM, 100 nM BA1",reversed
CC(=O)N[C@@H](CS)C(=O)O [N-acetylcysteine],Inhibition of the increase in EGFR tyrosine phosphorylation caused by BA1,"[1]; 5 mM, 100 nM BA1",reversed
"COc1cc2ncnc(Nc3ccc(F)c(Cl)c3)c2cc1OCCCN1CCOCC1 [Gefitinib, gefitinib]",IC50,[4],> 2000 nM
same,Effect on colony number,"[3]; gefitinib dose-response, exogenous BA1 not added, Fig. 1B",reduced colony number in a dose-dependent manner
same,% Growth Balb/3T3,[9],31 ± 4 %
same,% Growth Balb/3T3-BRS-3,"[8]; 30 μg/ml, 16 hours, MTT, mean ± S.E.",41 ± 6 %
C[C@@](Cc1c[nH]c2ccccc12)(NC(=O)Nc1ccc([N+](=O)[O-])cc1)C(=O)NCC1(c2ccccn2)CCCCC1 [PD168368],IC50,"[4]; read-out: IC50, inhibition of specific 125I-BA1 binding, NCI-H1299-BRS-3 cells, 37°C, mean ± S.E. of 4 determinations",> 2000 nM
same,Effect on NCI-H1299-BRS-3 cellular proliferation,[3],little effect
same,Inhibition of BA1-induced ERK tyrosine phosphorylation,[6],not inhibited
same,IC50,[5]; [10],> 10 µM
same,IC50,[7],0.5 nM
same,IC50,[2]; [11],213 nM
